In publication PMC4186687 (Molecular Pharmaceutics, 2014):

Columns and labels:
SK-OV-3 cells [1] = assay: Flow cytometry uptake with endocytic inhibitors; format: cell-based, human; details: F′-PEpYLGLD:[W5R4C]–SeNPs 1:10, SK-OV-3, 2 h, 37 °C, n = 3
SK-OV-3 cells [2] = assay: Confocal microscopy on live cells; format: cell-based, human; details: F′-PEpYLGLD 5 μM with or without [W5R4C]–SeNPs 50 μM, SK-OV-3, 2 h, 37 °C
In short: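 SK-OV-3 cells, maintained in EMEM with 10% FBS and 1% penicillin–streptomycin at 37 °C under 5% CO2, were grown overnight on coverslips (1 × 10^5 cells per well). Fluorescein-labelled peptide (5 μM), alone or with peptide-capped selenium nanoparticles (50 μM), was added in opti-MEM for 2 h at 37 °C. Slides were washed and nuclei were DAPI-stained. Fluorescence intensity was compared with probe alone, in triplicate.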

CCN(c1nc(N)c(C(=O)N=C(N)N)nc1Cl)C(C)C [EIA, 5-(N-ethyl-N-isopropyl)-amiloride]
inhibition of uptake of F′-PEpYLGLD loaded [W5R4C]–SeNPs (SK-OV-3 cells [1]): 40%

CCN(CC)CCCC(C)Nc1ccnc2cc(Cl)ccc12 (stereo not shown) [chloroquine]
effect on uptake of F′-PEpYLGLD loaded [W5R4C]–SeNPs (in words) (SK-OV-3 cells [1]): did not significantly decrease

CN(C)CCCN1c2ccccc2Sc2ccc(Cl)cc21 [chlorpromazine]
effect on uptake of F′-PEpYLGLD loaded [W5R4C]–SeNPs (in words) (SK-OV-3 cells [1]): did not significantly decrease

C[C@@H]1[C@H](O)[C@@H](C)/C=C/C=C/CC/C=C/C=C/C=C/C=C/C(O[C@H]2O[C@H](C)[C@@H](O)[C@H](N)[C@@H]2O)CC2O[C@](O)(CC(O)C(O)CCC(O)CC(O)CC(O)CC(=O)O[C@H]1C)CC(O)C2C(=O)O (stereo partly shown) [nystatin]
inhibition of uptake of F′-PEpYLGLD loaded [W5R4C]–SeNPs (SK-OV-3 cells [1]): 52%

[N-]=[N+]=[N-].[Na+] [sodium azide]
effect on uptake of F′-PEpYLGLD loaded [W5R4C]–SeNPs (in words) (SK-OV-3 cells [1]): did not alter

F′-PEpYLGLD
intracellular fluorescence of F′-PEpYLGLD (confocal microscopy) (SK-OV-3 cells [2]): No green fluorescence

methyl-β-cyclodextrin
effect on uptake of F′-PEpYLGLD loaded [W5R4C]–SeNPs (in words) (SK-OV-3 cells [1]): did not significantly decrease
